esBAF inh: Bmi1 luciferase reporter increase in mESCs, primary screen, esBAF inhibitor project, mouse ES cells, Bmi1 luciferase knock-in, single point; AID 602393, 2012; 24 h; 100% = twice the neutral-well signal; reporter increase, % at 12.5 µM; 350,000 tested, 2% active; in the data active = activation above about 40%; inconclusive = no clear call, values can overlap the other calls;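 also: a rise in the Bmi1 reporter signal indicates esBAF inhibition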
MITF TRPM1 HTS: activators of MITF-driven TRPM1 promoter reporter, primary screen, cell-based, SK-MEL-5, luciferase, single point. SK-MEL-5 TRPM1-promoter luciferase, 24 h; % of positive control, neutral wells = 0. activation, % at 12.5 µM. 300,000 tested, 0.75% active;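 active = mean activation of at least 80% with every replicate also reaching 80%; inconclusive = mean reaches 80% but some replicate falls short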
Wnt act: Wnt/beta-catenin pathway activators, primary screen, cell-based, plate reader, single point; activation, % at 9.35 µM; Wnt/beta-catenin reporter cell assay, activator; 300,000 tested, 1.2% active; AID 743398, 2014; in the data active = activation above about 30%, passing the limit was not always enough; inconclusive = no clear call, values can overlap the other calls
XiGFP reactiv: activators of inactive X chromosome reactivation, primary screen, imaging, XiGFP fibroblasts, GFP high-content imaging, set 2 | XiGFP mouse fibroblasts, % GFP-positive cells imaging, 3 d; cells co-treated with 5-aza-dC sensitizer; scaled so ellipticine positive control = 100% | activation, % at 7.58 µM | 360,000 tested, 0.055% active;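 active = mean normalized replicate activation at least 10% and every replicate at or above 10%; inconclusive = only one of the two criteria met; inactive = mean below 10% and not all replicates reach 10%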
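Material: XiGFP fibroblasts, SV40-immortalized. Buffer or medium: DMEM plus 5-aza-dC sensitizer. Compound: single concentration per compound, delivered by pin transfer. Times: 3 days compound exposure. Controls: ellipticine 6 µM.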
NSD2 inh: NSD2 histone methyltransferase inhibitors, primary screen, biochemical, AlphaScreen, single concentration, set 2. NSD2 peptide methylation, 120 min. inhibition, % at 12.5 µM. Histone-lysine N-methyltransferase NSD2 (Homo sapiens), O96028. 310,000 tested, 0.54% active. AID 743445, 2014; in the data active = inhibition above about 50%
Casp6 inh: human caspase-6 inhibitors, primary screen, biochemical, VEID-R110 fluorescence, single point, set 2; 350,000 tested, 0.53% active; P55212; purified caspase-6, Z-VEID-R110 cleavage fluorescence; AID 686996, 2013; inhibition, % at 12.5 µM;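 active = mean inhibition across replicates at least about 35%, with every replicate also reaching that limit, limit read from the data; inconclusive = only one of the two criteria met; inactive = neither criterion met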
Target sequence (P55212 24-179 limits assumed): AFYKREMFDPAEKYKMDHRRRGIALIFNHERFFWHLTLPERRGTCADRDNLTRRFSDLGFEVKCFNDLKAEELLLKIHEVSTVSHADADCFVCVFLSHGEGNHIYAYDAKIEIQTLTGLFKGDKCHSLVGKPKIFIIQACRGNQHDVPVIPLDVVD
Target sequence (P55212 194-293 limits assumed): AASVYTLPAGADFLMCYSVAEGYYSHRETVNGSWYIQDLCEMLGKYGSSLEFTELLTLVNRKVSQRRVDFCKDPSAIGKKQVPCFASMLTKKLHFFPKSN
Each line names hits and unclear results; the compound was inactive in the other large screens. Hits are enriched below; roughly 3% of the tested compounds scored in any of these assays.

CC(C)CNC(=O)c1cccc2c(-c3ccc(F)c(F)c3)coc12	Casp6 inh 55 (no result: MITF TRPM1 HTS)
CC(=O)Nc1nc2c(C)cc(NC(=O)C3CCCCC3)cc2s1	esBAF inh 59.8 (no result: MITF TRPM1 HTS)
CCOC(=O)C(=O)Cc1cccnn1	Casp6 inh 44
N#C/C(=C\c1c(Cl)cccc1Cl)c1nc2ccccc2[nH]1	none
CN1c2ccc(-c3ccc(F)cc3)cc2[C@H]2[C@H](CCN2S(=O)(=O)c2cccc(F)c2)[C@@H]1CO	none (no result: MITF TRPM1 HTS, Wnt act, NSD2 inh)
O=C(CC1CC1)Nc1ccc2c(c1)[C@@H]1C[C@H](CC(=O)N3CCOCC3)O[C@@H](CO)[C@@H]1O2	none (no result: MITF TRPM1 HTS, Wnt act, NSD2 inh, Casp6 inh)
O=C(C[C@H]1CC[C@@H](NC(=O)C2CCOCC2)[C@H](CO)O1)NCc1ccccc1Cl	none (no result: MITF TRPM1 HTS, Wnt act, NSD2 inh)
CC(=O)Nc1ccc(/C=C/c2nc(-c3ccccc3O)n[nH]2)cc1	esBAF inh 73
N#Cc1c(NC(=O)c2cnn3cccnc23)sc2c1CCCC2	esBAF inh 42.0
CCCCCCC#Cc1cncc(C(=O)NNC(=O)Nc2cc(Cl)cc(Cl)c2)c1	Wnt act 42 (no result: esBAF inh, MITF TRPM1 HTS)
Cc1cc2ncn(C(=O)N3CCCCCC3)c2cc1C	esBAF inh 49.3 (no result: XiGFP reactiv, Casp6 inh)
COC(=O)C1CCN(C(=O)C2CC(=O)N(c3ccc(C)c(Cl)c3)C2)CC1 (stereo not drawn)	esBAF inh 56
C[C@H]1CCCCO[C@H](CN(C)C)[C@@H](C)CN([C@@H](C)CO)C(=O)c2cc(NS(=O)(=O)c3cn(C)cn3)ccc2O1	none (no result: esBAF inh, MITF TRPM1 HTS, Wnt act, NSD2 inh)
Cc1cccc(-n2ncc3c(N4CCCC4)ncnc32)c1	none (no result: XiGFP reactiv, Casp6 inh)
O=C(O)c1cccc(NC2=C(n3nnc4ccccc43)C(=O)c3ccccc3C2=O)c1	Casp6 inh 82 (no result: NSD2 inh)
Cc1nc2nc(-c3cccs3)cn2nc1C	Wnt act 47 (no result: esBAF inh, MITF TRPM1 HTS, XiGFP reactiv, Casp6 inh)
CSc1ccccc1NC(=O)CN(C)C(=O)COc1cccc2cccnc12	Casp6 inh 45 (no result: NSD2 inh)
Cc1ccc(-c2ccc(/C=N/NC(N)=S)o2)cc1	Wnt act 58 (no result: esBAF inh, MITF TRPM1 HTS)
CC(C)NC(=O)N(C)C[C@@H]1OCCCC[C@@H](C)Oc2ccc(NS(C)(=O)=O)cc2C(=O)N([C@H](C)CO)C[C@H]1C	none (no result: MITF TRPM1 HTS, Wnt act, NSD2 inh)
CC(=NNC(=O)c1cccs1)c1ccc2c(c1)OCCO2	esBAF inh 47, MITF TRPM1 HTS 105, Wnt act inconclusive
Cc1cccc2cc(COC(=O)COc3ccccc3)c(=O)[nH]c12	none (no result: Wnt act, XiGFP reactiv, Casp6 inh)
COC(=O)c1sccc1-c1ccc(C(=O)Nc2cccnc2)o1	MITF TRPM1 HTS 97 (no result: XiGFP reactiv, Casp6 inh)
O=C(O)c1cccc(-c2csc(C(O)c3ccccc3)n2)c1 (stereo not drawn)	esBAF inh 43, Wnt act 35 (no result: MITF TRPM1 HTS)
Clc1ccc(SCc2cn3cccnc3n2)cc1	esBAF inh inconclusive (no result: XiGFP reactiv, Casp6 inh)
O=C(O)c1ccccc1NS(=O)(=O)c1ccc(NN=Cc2ccccc2F)c([N+](=O)[O-])c1	Casp6 inh 41
CCOc1ccc(N=C2NC(=O)S/C2=C\c2ccc(N(C)C)cc2)cc1	esBAF inh 50.4 (no result: MITF TRPM1 HTS, Wnt act, XiGFP reactiv, Casp6 inh)
O=C(O)c1ccccc1O	none (no result: NSD2 inh, Casp6 inh)
CCOC(=O)Cc1cc(=O)n(-c2nc3ccccc3s2)[nH]1	none (no result: Wnt act, XiGFP reactiv, Casp6 inh)
CN(CC(=O)Nc1ccccc1Cl)C(=O)COC(=O)c1cccs1	none
CCCNC(=O)c1cc(-c2ccc3c(c2)OCO3)on1	Wnt act 33
C/C=C/c1cnc2c(c1)C(=O)N([C@H](C)CO)C[C@H](C)[C@H](CN(C)C(=O)Cc1ccccc1)O2	none (no result: MITF TRPM1 HTS, Wnt act, NSD2 inh)
C[C@@H]1CN([C@@H](C)CO)C(=O)CCCn2cc(nn2)CO[C@@H]1CN(C)C(=O)CCC(F)(F)F	none (no result: MITF TRPM1 HTS, Wnt act, NSD2 inh, Casp6 inh)
Cc1cc(NC(=O)c2ccc3[nH]c(C)c(C)c3c2)ccn1	none
C[C@H]1CCCCO[C@@H](CN(C)C(=O)NC2CCCCC2)[C@@H](C)CN([C@@H](C)CO)C(=O)c2cc(NS(=O)(=O)c3ccccc3)ccc2O1	none (no result: MITF TRPM1 HTS, Wnt act, NSD2 inh)
O=C(NCCO)c1ccc2c3n(nc2c1)-c1ccc(Cl)cc1CO3	esBAF inh 68, MITF TRPM1 HTS 84, Wnt act 51 (no result: NSD2 inh, Casp6 inh)
CC(=O)c1ccc(NC(=O)c2ccc3c(=O)n4c(nc3c2)CCCCC4)cc1	none
C[C@H](CO)N1C[C@H](C)[C@@H](CN(C)S(=O)(=O)c2cccs2)Oc2c(NS(=O)(=O)c3cccs3)cccc2C1=O	none (no result: esBAF inh, MITF TRPM1 HTS, Wnt act, NSD2 inh, Casp6 inh)

Screening results from PubChem BioAssay.
